Measurements published in ChEMBL document CHEMBL4020714, “Design, synthesis, and evaluation of curcumin derivatives as Nrf2 activators and cytoprotectors against oxidative death” (Eur J Med Chem, 2017).
Active and inactive are the calls of the source. No cut-off for these calls is given here.

What was measured:
Type in all cases: cell-based
[1] = target: T1, Nuclear factor erythroid 2-related factor 2 (Homo sapiens) (UniProt Q16236); assay: Activation of Nrf2 in human HepG2 cells assessed as increase in HO-1 expression level after 3 hrs by Western blot analysis
T1 sequence (whole entry): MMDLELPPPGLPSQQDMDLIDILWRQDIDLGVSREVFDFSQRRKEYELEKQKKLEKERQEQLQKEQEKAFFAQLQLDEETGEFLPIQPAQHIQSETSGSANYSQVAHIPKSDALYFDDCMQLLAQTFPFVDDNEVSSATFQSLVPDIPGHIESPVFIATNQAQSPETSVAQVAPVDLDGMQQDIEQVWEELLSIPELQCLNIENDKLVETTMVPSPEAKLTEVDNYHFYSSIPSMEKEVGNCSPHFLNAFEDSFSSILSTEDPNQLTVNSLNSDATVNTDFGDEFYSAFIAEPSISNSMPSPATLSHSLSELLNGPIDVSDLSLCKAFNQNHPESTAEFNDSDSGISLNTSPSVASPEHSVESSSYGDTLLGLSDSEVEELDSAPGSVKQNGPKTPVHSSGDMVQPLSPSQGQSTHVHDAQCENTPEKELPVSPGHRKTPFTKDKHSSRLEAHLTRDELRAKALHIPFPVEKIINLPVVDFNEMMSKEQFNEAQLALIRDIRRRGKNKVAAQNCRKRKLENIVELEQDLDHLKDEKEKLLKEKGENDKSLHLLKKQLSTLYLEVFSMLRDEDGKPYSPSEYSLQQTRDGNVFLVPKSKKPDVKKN
How it was run: (§1)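 HepG2 cells (2×10^6/well) treated at the indicated concentrations and times. Whole-cell lysates, or nuclear and cytoplasmic fractions, are prepared and quantified by BCA. Samples are run at 40 μg/lane on 12% SDS-PAGE, transferred to nitrocellulose, probed with specific antibodies and HRP secondary (1/5000), and detected by ECL. Where used, LY294002 (15 μM), SP600125 (25 μM) or DTT (400 μM) is added 1 h before compound.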

[2] = target: T1, Nuclear factor erythroid 2-related factor 2 (Homo sapiens); assay: (§2) Activation of Nrf2 in human HepG2 cells assessed as cytoprotection against t-BHP-induced oxidative cell death at 5 uM incubated for 24 hrs followed by compound removal with subsequent incubation with 900 uM of t-BHP for 6 hrs in presence of 100 nM Nrf2 inhibitor TRG for 1 hr prior to compound treatment by MTT assay
How it was run: (§3)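 HepG2 cells (5×10^3/well) seeded and grown 24 h in 1640 medium with 10% FBS at 37 °C and 5% CO2. Compound is added for 24 h, then removed, and cells are challenged with 900 μM t-BHP for 6 h at 37 °C. MTT (0.5 mg/mL) is added for 4 h, formazan dissolved in DMSO, and absorbance read at 570 nm. Where used, inhibitors are added 1 h before compound. Mean ± SD of three independent experiments.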

[3] = target: T1, Nuclear factor erythroid 2-related factor 2 (Homo sapiens); assay: as §2, with “15 uM PI3K/Akt” for “100 nM Nrf2”, “LY294002” for “TRG”; how it was run: as §3
[4] = target: T1, Nuclear factor erythroid 2-related factor 2 (Homo sapiens); assay: Activation of Nrf2 in human HepG2 cells assessed as increase in nuclear Nrf2 expression level at 5 uM after 1 to 6 hrs by Western blot analysis; how it was run: as §1

Activity [1]: Active
Activity [4]: Active
SMILES: CC(C)(C(=O)/C=C/c1ccc(O)c(O)c1)C(=O)/C=C/c1ccc(O)c(O)c1
Activity [2]: inactive
Activity [3]: inactive
